TRPC4 act: opens the mouse TRPC4 cation channel. Q9QUQ5. HEK293 TRPC4beta/mu-opioid, Fluo4 calcium fluorescence; stronger effect = higher value. B-score at 10 µM. 0.49% of 310,000 active. AID 2237;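 active means B-score above 5 SD of library B-scores, and initial fluorescence ratio not above library mean plus 5 SD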;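 further: positive B-score marks a calcium rise read as TRPC4 activation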
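Assay system – TRPC4beta and mu-opioid receptor HEK293 stable cells · Measured by – Fluo4 fluorescence, kinetic · Schedule – dye loading 45 min room temperature, 110 s kinetic read · Read-out – B-scored integrated calcium fluorescence ratio · Controls – buffer and maximal DAMGO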
TRPC4 block: TRPC4 (mouse) channel inhibition. Q9QUQ5. HEK293 TRPC4beta/mu-opioid, DAMGO-evoked Fluo4 calcium flux; stronger effect = lower value. B-score at 10 µM. 0.39% of 300,000 active. AID 2247;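 active means B-score over 3 SD under the library average, no early fluorescence shift, positive overall ratio signal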
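Signal: kinetic Fluo4 fluorescence imaging of calcium influx. Material: stable TRPC4beta/mu-opioid receptor HEK293 cells. Probe or stimulus: DAMGO in two steps, submaximal then maximal.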
TRPC6 activator: activators of mouse TRPC6 channel | HEK293-TRPC6 membrane potential dye fluorescence; stronger effect = higher value | B-score at 10 µM | 0.13% of 310,000 active;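 active means B-score of the integrated fluorescence ratio above library mean plus 3 SD, and starting fluorescence ratio within library mean plus 5 SD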;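 further: higher score means more depolarization so channel activation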
TRPC6 inhibitor: mouse TRPC6 channel inhibition | B-score at 10 µM | AID 2553 | Q61143 | HEK293-TRPC6, membrane potential dye, ACh-evoked depolarization; stronger effect = lower value | 1.1% of 310,000 active;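 active means B-score under library mean minus 3 SD, initial fluorescence not abnormally high, positive integrated signal ratio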;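 further: B-score derived from integrated fluorescence ratio over the kinetic read; more negative B-score means stronger inhibition of depolarization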
TRPC4 potent: TRPC4 (mouse) allosteric potentiation; B-score at 10 µM; 0.42% of 310,000 active; HEK293 TRPC4beta/mu-opioid, DAMGO EC20, Fluo-4 Ca2+ flux; stronger effect = higher value; Q9QUQ5;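 active means B-score of calcium response area above 5 SD of library B-scores, with initial fluorescence ratio within 5 SD of library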
TRPC4 sel inh 2: second selectivity test of TRPC6 inhibitors: effect on mouse TRPC4 | shares compounds with TRPC6 inhibitor | HEK293 TRPC4/MOR, membrane potential dye fluorescence; channel activated by saturating DAMGO dose | AID 2776 | 42% of 920 active | inhibition, % at 10 µM;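 active means compounds whose fluorescence signal differed from control wells by over 3 SD, either direction, in both duplicate plates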
TRPC4 spec: tests whether TRPC6 inhibitors also affect mouse TRPC4; shares compounds with TRPC6 inhibitor; HEK293 TRPC4/mu-opioid, membrane potential fluorescence; activity change, negative = inhibition, % at 10 µM; 61% of 920 active; AID 2777;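 active means rise or fall in signal beyond 3 SD of buffer-only wells in both replicate plates, either sign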;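 further: integrated kinetic ratio of fluorescence range over baseline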
HEK293 MPD ctr 2-1: parental HEK293 nonspecific activity of TRPC6 inhibitors, second screen; shares compounds with TRPC6 inhibitor; parental HEK293 membrane potential dye fluorescence; maximal acetylcholine challenge after compound addition; signal change vs control, % at 10 µM; 31% of 920 active;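 active means membrane potential signal moving either way by over 3 SD of the maximum-effect control, in both duplicate plates, meaning non-specific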
HEK293 MPD ctr-1: checks TRPC6 inhibitor effects in parental HEK293 cells | shares compounds with TRPC6 inhibitor | parental HEK293 membrane potential dye fluorescence | membrane potential signal change, % at 10 µM | 60% of 920 active;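 active means membrane potential signal shifting up or down by more than 3 SD of buffer-only wells, on both duplicate plates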
HEK293 MPD ctr-2: counter-screen for TRPC6 modulators: effect in parental HEK293 cells; membrane potential dye fluorescence; 51% of 2,400 active; membrane potential signal change, % at 10 µM; shares compounds with TRPC6 inhibitor;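 active means membrane potential signal moves up or down beyond 5 SD from buffer-only wells, on both duplicate plates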
HEK293 MPD ctr 2-2: parental HEK293 nonspecific activity of TRPC6 modulators, second screen; shares compounds with TRPC6 inhibitor; membrane potential dye fluorescence; after compound, maximal acetylcholine stimulation; inhibition, % at 10 µM; 14% of 2,400 active;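 active means membrane potential signal drops by more than 5 SD from the mean control signal, in both duplicate plates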
TRPC4 ctr mod: tests whether TRPC6 modulators also affect mouse TRPC4. shares compounds with TRPC6 inhibitor. HEK293 TRPC4/mu-opioid, membrane potential fluorescence. 69% of 2,400 active. percent change from control (negative = decrease, positive = increase), % at 10 µM. AID 488927;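 active means membrane potential signal moved up or down beyond 5 SD of buffer control wells, in both duplicate plates, actives on both sides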
TRPC4 ctr inh 2: mouse TRPC4 off-target activity of TRPC6 modulators, second screen. shares compounds with TRPC6 inhibitor. HEK293 TRPC4/mu-opioid, membrane potential dye fluorescence; stimulated with maximal-effect DAMGO. inhibition, % at 10 µM. 55% of 2,400 active;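 active means drop in membrane potential signal beyond 5 SD of the control wells in both duplicate plates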;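 further: TRPC4 counter screen for TRPC6 hits run under conditions tuned for TRPC6 not TRPC4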
TRPC6 inh conf: confirmation of mouse TRPC6 inhibitors; shares compounds with TRPC6 inhibitor; HEK293-TRPC6, membrane potential dye, ACh-evoked depolarization; inhibition, % at 10 µM; 43% of 3,300 active; AID 488960;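 active means fluorescence ratio falls more than 5 SD below the full-stimulation control mean, in both duplicate runs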;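 further: integrated fluorescence ratio of peak minus minimum over baseline after agonist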
TRPC6 act conf: confirmation of mouse TRPC6 activators; shares compounds with TRPC6 inhibitor; HEK293-TRPC6 membrane potential dye fluorescence, FDSS; activation, % at 10 µM; 11% of 2,800 active; AID 488961;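 active means ratio signal rise beyond 5 SD above unstimulated control wells' mean, seen in both duplicate runs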
Large screens that a line does not name were inactive (follow-up assays come after a bar, where shown). Rows were chosen to be rich in hits. Some 2.3% of all compounds tested hit in one or more screens of this group.

COc1ccc(C(=O)C2CCCN(Cc3cccn3-c3nccs3)C2)cc1OC (stereo not drawn)	TRPC6 inhibitor -5.2 | HEK293 MPD ctr-2 inactive | HEK293 MPD ctr 2-2 inactive | TRPC4 ctr mod inactive | TRPC4 ctr inh 2 68% | TRPC6 inh conf inactive | TRPC6 act conf inactive
CN1CCC(=C2c3ccccc3CCc3sccc32)CC1	TRPC6 inhibitor -6.65
Cc1nc(Cl)sc1C(=O)Nc1cccc(Cl)c1	none
NC(=O)CSc1nnc(-c2cc(-c3ccc(Cl)cc3)nc3ccccc23)o1	none
CC(=O)Oc1cc2c3c(c1)/C(=C1/SC(=S)NC1=O)C(=O)N3C(C)(C)C=C2C	TRPC6 inhibitor -5.7 | HEK293 MPD ctr-2 -112% | HEK293 MPD ctr 2-2 inactive | TRPC4 ctr mod -28% | TRPC4 ctr inh 2 83% | TRPC6 inh conf 58% | TRPC6 act conf inactive
Cc1ccc(OCCCCNC2CCCC(C)C2C)c(C)c1 (stereo not drawn)	TRPC6 activator 13, TRPC6 inhibitor -5.69 | HEK293 MPD ctr-2 348.5% | HEK293 MPD ctr 2-2 inactive | TRPC4 ctr mod 102.0% | TRPC4 ctr inh 2 51.0% | TRPC6 inh conf inactive | TRPC6 act conf 119.0%
CN(C)CCN(C(=O)C1=COCCO1)c1nc2ccc(F)cc2s1	TRPC6 inhibitor -7 | HEK293 MPD ctr-2 -139% | HEK293 MPD ctr 2-2 inactive | TRPC4 ctr mod -30% | TRPC4 ctr inh 2 40% | TRPC6 inh conf inactive | TRPC6 act conf inactive
c1ccc2c3c([nH]c2c1)C1(CCCCC1)NCC3	none
CCN(CC)CCNC(=O)c1nn(-c2ccc(C)cc2)c(=O)c2c1c1ccccc1n2C	TRPC6 inhibitor -8.9 | TRPC4 sel inh 2 56% | TRPC4 spec -15% | HEK293 MPD ctr 2-1 inactive | HEK293 MPD ctr-1 -187% | TRPC6 inh conf 64% | TRPC6 act conf inactive
N=c1c(C(=O)NCCN2CCOCC2)cc2c(=O)n3ccccc3nc2n1CCCN1CCOCC1	TRPC6 inhibitor -7.6 | TRPC4 sel inh 2 70% | TRPC4 spec 3.7% | HEK293 MPD ctr 2-1 -288% | HEK293 MPD ctr-1 5.5% | TRPC6 inh conf 77% | TRPC6 act conf inactive
Cc1ccc(Cn2c(=N)c(C(=O)NCc3ccco3)cc3c(=O)n4ccccc4nc32)cc1	TRPC4 act 48, TRPC6 inhibitor -5.02 | HEK293 MPD ctr-2 inactive | HEK293 MPD ctr 2-2 inactive | TRPC4 ctr mod -32.5% | TRPC4 ctr inh 2 38.5% | TRPC6 inh conf 36.5% | TRPC6 act conf inactive
COCC(C)OC(=O)C(C#N)c1nc2ccccc2nc1N1CCN(Cc2ccccc2)CC1 (stereo not drawn)	none
N#Cc1ccc(NC(=S)NCCN2CCOCC2)cc1	none
COC(=O)C1=C(C)N(Cc2ccccc2)C(=NCc2ccccc2)N[C@H]1c1cccc(F)c1	none
O=C(CCN1C(=O)c2ccccc2C1=O)Nc1ccccc1C(F)(F)F	TRPC6 inhibitor -7.3 | TRPC4 sel inh 2 inactive | TRPC4 spec inactive | HEK293 MPD ctr 2-1 inactive | HEK293 MPD ctr-1 inactive | TRPC6 inh conf inactive | TRPC6 act conf inactive
CCOc1cc(C(=S)N2CCC(O)CC2)ccc1OS(=O)(=O)c1ccc(Br)cc1	TRPC6 inhibitor -8.39 | TRPC4 sel inh 2 inactive | TRPC4 spec inactive | HEK293 MPD ctr 2-1 inactive | HEK293 MPD ctr-1 inactive | TRPC6 inh conf inactive | TRPC6 act conf inactive
Cc1ccc(NC(=O)C(c2ccccc2)c2ccccc2)c(O)c1	none
Cc1cc(C)nc(NN2C(=O)C=CC2=O)n1	none
CCN(CC)CCSc1nc2ccccc2c(=S)n1-c1ccccc1	TRPC6 inhibitor -7.32 | TRPC4 sel inh 2 33.0% | TRPC4 spec 3.5% | HEK293 MPD ctr 2-1 237.5% | HEK293 MPD ctr-1 7.1% | TRPC6 inh conf inactive | TRPC6 act conf inactive
Fc1ccc(C(CCNCc2ccccn2)c2ccc(Cl)cc2)cc1 (stereo not drawn)	TRPC6 inhibitor -5.2 | HEK293 MPD ctr-2 188% | HEK293 MPD ctr 2-2 inactive | TRPC4 ctr mod 31% | TRPC4 ctr inh 2 74% | TRPC6 inh conf inactive
Cc1ccc(S(=O)(=O)c2cc3c(=O)n4ccccc4nc3n(CCCN3CCOCC3)c2=N)cc1C	TRPC6 inhibitor -6.2 | HEK293 MPD ctr-2 -250% | HEK293 MPD ctr 2-2 66% | TRPC4 ctr mod -52% | TRPC4 ctr inh 2 80% | TRPC6 inh conf 66% | TRPC6 act conf inactive
CCOc1ccc(-c2c(C(=O)N/N=C/c3cccc(Br)c3)nnn2-c2nonc2N)cc1	none
O=C(CCN1C(=O)/C(=C/c2ccc3c(c2)OCO3)SC1=S)Nc1cccc(C(=O)O)c1	none
O=S1(=O)CCOCCN1Cc1ccc(Cl)cc1Cl	none
C=CCN1C(=O)N(c2ccc(Cl)cc2)C(=O)C1CC(=O)Nc1ccc(F)cc1 (stereo not drawn)	TRPC6 inhibitor -5.8 | HEK293 MPD ctr-2 -66% | HEK293 MPD ctr 2-2 inactive | TRPC4 ctr mod -16% | TRPC4 ctr inh 2 inactive | TRPC6 inh conf inactive | TRPC6 act conf inactive
CN(C)CCN(C(=O)c1cccs1)c1nc2cc3c(cc2s1)OCCO3	TRPC6 inhibitor -8 | TRPC4 sel inh 2 44% | TRPC4 spec -18% | HEK293 MPD ctr 2-1 inactive | HEK293 MPD ctr-1 -230% | TRPC6 inh conf 96% | TRPC6 act conf inactive
CC1CCCCN1CCNC(=O)c1ccc2c(=O)n(Cc3ccc(Cl)cc3)c(=S)[nH]c2c1 (stereo not drawn)	none
